# HIV Env fusion = inhibitors of HIV-1 Env-driven cell-cell fusion, primary screen, HeLa-JRFL effector, CEM21 target cells, luciferase; inhibition, % at 12.3 µM; 360,000 compounds, 1.1% hits; AID 651610, 2012;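 active = mean replicate inhibition score of at least 50 and every replicate individually at or above 50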;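 also: 0% = plate neutral controls and 100% = maraviroc near 300 nM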
# FGF22 binding = binders of human FGF22 protein, primary screen, FGF22 synaptogenesis inhibitor project, biophysical, thermal shift, single point; Fibroblast growth factor 22 (Homo sapiens), Q9HCT0; recombinant FGF22 thermal shift, SYPRO orange fluorescence; percent of sucrose octasulfate shift, DMSO zero; activity (Tm shift, normalised), % at 9.99 µM; 340,000 compounds, 1.5% hits; AID 651658, 2012;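 active = mean Tm shift, scaled 0 neutral to 100 positive control, at about 1.3% or above, every replicate too, limit read from the data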
# F508del corr = F508del CFTR correction, initial screen, CFBE line, single point. activity (quench increase), % at 7.58 µM. 350,000 compounds, 0.36% hits. AID 720511, 2013. CFBE cells, YFP halide quenching; stimulated with forskolin plus potentiator P3; % fluorescence drop versus neutral controls;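 active = mean added fluorescence quench of at least 8% versus neutral control, with both replicates also reaching 8%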;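 also: cells transiently co-express mutant CFTR-F508del with the halide-sensitive YFP; corrector assay measuring rescue of mutant channel to the surface after 24 h compound exposure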
# S100A4 inh HTS = inhibitors of S100A4-myosin IIA peptide binding, primary screen, biochemical, fluorescence polarization, TAMRA-MyoIIA peptide. Protein S100-A4 (Homo sapiens), P26447. inhibition, % at 10.7 µM. 360,000 compounds, 0.14% hits;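 active = mean inhibition of at least 70% across replicates, with every replicate also reaching that level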
#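 Test system: S100A4 monomer protein; Medium: HEPES pH 7.2 with CaCl2, KCl, NaCl, DTT, Triton; Probe or stimulus: TAMRA-labelled myosin IIA heavy-chain peptide probe, 5 nM; Doses: one dose per compound; Times: polarization read 5 min after assay mix addition, stable 5–60 min; Benchmarks: neutral control DMSO, positive control TFP.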
# E-sel inducer = E-selectin induction in HUVECs, primary screen, imaging, HUVEC, immunofluorescence imaging, single point; normalized: neutral wells 0, TNF-alpha wells 100; 260,000 compounds, 0.37% hits; P16581; activation, % at 7.58 µM; AID 686992, 2013;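 active = mean E-selectin-positive cell signal at least 10% of the positive control, reached in at least 60% of replicates, without over 20% cell loss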
# Target sequence (P16581 whole entry, looked up): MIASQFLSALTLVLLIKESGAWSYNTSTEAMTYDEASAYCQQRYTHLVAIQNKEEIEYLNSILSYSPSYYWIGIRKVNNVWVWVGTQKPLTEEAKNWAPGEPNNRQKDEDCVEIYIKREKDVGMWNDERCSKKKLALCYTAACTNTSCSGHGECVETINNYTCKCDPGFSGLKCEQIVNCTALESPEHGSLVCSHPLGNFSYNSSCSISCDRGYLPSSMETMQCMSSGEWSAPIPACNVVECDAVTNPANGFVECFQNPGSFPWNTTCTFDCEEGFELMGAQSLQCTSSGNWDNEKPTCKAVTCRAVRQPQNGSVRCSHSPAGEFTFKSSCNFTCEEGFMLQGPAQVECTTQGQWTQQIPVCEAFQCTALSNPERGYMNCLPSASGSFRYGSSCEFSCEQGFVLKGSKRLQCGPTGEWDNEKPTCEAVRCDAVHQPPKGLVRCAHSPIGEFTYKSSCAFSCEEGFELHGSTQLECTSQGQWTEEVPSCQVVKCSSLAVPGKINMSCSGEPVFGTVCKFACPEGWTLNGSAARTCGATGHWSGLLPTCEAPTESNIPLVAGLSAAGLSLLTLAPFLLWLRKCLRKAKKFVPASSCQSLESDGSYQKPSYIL
#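 Test system: HUVEC; input: 3,000 HUVEC/well; measured by: immunofluorescence imaging; read-out: % PE-positive cells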
# An asterisk follows results filed as active; · = no result given; ! = not active in a repeat; [ ] = another dose, or the depositor's remark. Most compounds without a hit are left out; they make up all but 2.7% or so of the library.
SMILES,HIV Env fusion,FGF22 binding,F508del corr,S100A4 inh HTS,E-sel inducer
O=C(C[C@H]1CC[C@@H]2[C@H](COC[C@@H](O)CN2Cc2ccccc2)O1)NCCCN1CCOCC1,·,0,0,8,0
CNC[C@@H]1OCCCC[C@H](C)Oc2ccc(NS(=O)(=O)c3cccs3)cc2C(=O)N([C@@H](C)CO)C[C@@H]1C,-7[16.7 µM],0,-3,-2,0
COCc1cn(CC[C@@H]2CC[C@@H](NC(=O)CCN3CCCCC3)[C@H](CO)O2)nn1,-15[16.7 µM],0,-3,-2,0
Cc1noc(C)c1S(=O)(=O)Nc1ccc2c(c1)CC(=O)N([C@H](C)CO)C[C@@H](C)[C@H](CN(C)C(=O)Nc1ccc(C(F)(F)F)cc1)O2,-1[16.7 µM],0,5,-21,0
COc1ccc(C[C@H]2CCc3cnnn3COC[C@H](Cc3ccccc3)NC2=O)cc1,-20[16.7 µM],0,·,-1,0
CS(=O)(=O)Nc1ccc(C(=O)NCCSC2CCCCC2)cc1,·,0,-2,0,·
Cc1sc2ncnc(N3CCC(C(=O)Nc4cc(S(C)(=O)=O)ccc4Cl)CC3)c2c1C,92*,0,5,-3,1
CC(C)(CO)NCC(O)Cn1cc(C=O)c2ccccc21 (configuration not stated),-9,43*,-4,-2,1
CN(c1ccc(OCC(=O)NCc2cccnc2)cc1)S(=O)(=O)c1ccc(Cl)cc1,-5,43*,-3,1,1
CN(C)C(=O)C[C@@H]1CC[C@@H](NC(=O)C2CC2)[C@@H](CO)O1,9[16.7 µM],0,4,-16,2
CCCNC(=O)N1CC2(C1)[C@H](c1ccccc1)[C@H](CO)N2CC1CC1,·,·,-2,11,0
O=C(Nc1cc(C(F)(F)F)ccc1N1CCCCC1)C1=COCCO1,5,1.9*,4,-5,·
CNC[C@H]1Oc2ccc(NC(=O)NC3CCCCC3)cc2CC(=O)N([C@H](C)CO)C[C@H]1C,3[16.7 µM],0,2,7,0
CCc1cc2c(=O)c(-c3nc4ccccc4n3C)c(C)oc2c(CN2CCN(CCO)CC2)c1O,·,0,-2,-2,·
C[C@H](CO)N1C[C@H](C)[C@@H](CN(C)S(C)(=O)=O)Oc2ccc(NC(=O)c3ccncc3)cc2CC1=O,3[16.7 µM],1,4,6,2
C[C@@H]1CN([C@@H](C)CO)S(=O)(=O)c2ccc(Br)cc2O[C@H]1CN(C)C(=O)c1ccncc1,10,43*!,-8,-3,0
C[C@H]1CN([C@@H](C)CO)C(=O)Cc2cc(NC(=O)Cn3cnnn3)ccc2O[C@H]1CN(C)Cc1ccc(C(F)(F)F)cc1,92*[16.7 µM],0,5,5,·
O=C(C[C@H]1C[C@H]2c3cc(NS(=O)(=O)c4ccc(F)cc4)ccc3O[C@H]2[C@H](CO)O1)N1CCOCC1,9[16.7 µM],·,1,-17,0
O=C(c1ccc(C(F)(F)F)cc1)C1CCCN(C(=O)CCN2CCCO2)C1 (configuration not stated),17,44*,0,2,·
Cc1noc(C)c1C(=O)N1CCC1(C)C(=O)NS(=O)(=O)Cc1cccc(Cl)c1 (configuration not stated),·,44*,0,1,1
CNC[C@H]1OCCCC[C@@H](C)Oc2ccc(NC(=O)C3CCCCC3)cc2C(=O)N([C@H](C)CO)C[C@H]1C,-8[16.7 µM],0,0,-9,0
CC(=O)c1cc(C)c(OCc2cn(CC(=O)c3ccc(O)cc3)nn2)c(C)c1,-20,0,0,-1,0
CCOC(=O)C1CCN(CC(=O)N(CC(C)C)c2c(N)n(CC(C)C)c(=O)[nH]c2=O)CC1,6,44*,0,-5,·
COc1ccc(NC(=O)c2cccc(S(=O)(=O)N3CCc4ccccc43)c2)c(OC)c1,-43,44*,3,2,1
COc1cccc(CN2CC3(CCN(CC4CCOCC4)CC3)c3c([nH]c4cc(OC)ccc34)[C@@H]2CO)c1,·,0,1,·,0
SMILES,HIV Env fusion,FGF22 binding,F508del corr,S100A4 inh HTS,E-sel inducer
O=C(c1cccc(F)c1)N1C[C@H]2[C@@H](c3ccccc31)[C@H](CO)N2C(=O)C1CCCCC1,·,·,-1,5,0
CC[n+]1c(C)sc2c3ccsc3ccc21,-4,43*,3,-17,·
C[C@H](CO)N1C[C@H](C)[C@@H](CN(C)C(=O)c2ccccc2F)Oc2ncc(-c3ccc(F)cc3)cc2C1=O,14[16.7 µM],0,-4,0,-1
Cc1noc(C)c1S(=O)(=O)Nc1ccc2c(c1)C(=O)N([C@@H](C)CO)C[C@@H](C)[C@H](CN(C)S(=O)(=O)c1ccccc1)OCCCC[C@@H](C)O2,-39[16.7 µM],-1,-1,0,0
Cc1ccc(S(=O)(=O)N(C)C[C@@H]2Oc3c(NC(=O)C4CCCCC4)cccc3C(=O)N([C@@H](C)CO)C[C@@H]2C)cc1,13[16.7 µM],-1,-2,6,·
CSc1ncccc1C(=O)N1CCCC(C(=O)c2ccc3ccccc3c2)C1 (configuration not stated),3,43*,0,-4,0
Cc1noc(C)c1S(=O)(=O)Nc1ccc2c(c1)C(=O)N([C@H](C)CO)C[C@H](C)[C@@H](CN(C)Cc1ccccc1)OCCCC[C@H](C)O2,-7[16.7 µM],0,2,7,0
CSc1nc2c(c(=O)[nH]1)C(c1ccc(F)cc1)CC(=O)N2 (configuration not stated),0,43*,-2,5,0
O=C(Cc1ccncc1)N1C[C@@H]2N[C@H](C1)C2c1ccc(-c2ccncc2)cc1 (some centres not stated),·,·,-4,4,0
COc1cccc(C#Cc2ccc([C@H]3[C@H](CO)N4C(=O)CN(C(=O)C5CC5)C[C@@H]34)cc2)c1,·,·,5,8,1
COCCN(C(=O)COC(=O)C12CC3CC(CC(Cl)(C3)C1)C2)c1c(N)n(Cc2ccccc2)c(=O)[nH]c1=O,68*,0,-2,-6,·
COc1ccc(NC(=O)Nc2ccc3c(c2)C(=O)N([C@H](C)CO)C[C@@H](C)[C@H](CN(C)C(=O)Nc2ccc(OC)cc2)O3)cc1,4[16.7 µM],0,0,2,0
CC(C)CN(CCNC(=O)CN1C(=O)CSc2ccc(S(=O)(=O)N3CCOCC3)cc21)CC(C)C,-3,·,2,10,-3
O=S1(=O)CCO[C@H]2Cc3ccccc3[C@H]2N1Cc1cccc(C(F)(F)F)c1,66*,0,1,-3,·
CC(=O)NC1=NC(=O)/C(=C/c2cn(C(C)=O)nc2-c2ccccc2)S1,32,44*,1,-3,·
CCNC(=S)N(CCN(C)C)Cc1cc2cc(OCC)ccc2[nH]c1=O,-8,44*,2,4,1
Cc1cccc(C(C)C)c1NC(=O)CN(C)Cc1cccc(F)c1,-11,43*,-4,-3,·
N/C(=N\OC(=O)c1ccc(=O)n(Cc2ccc(Cl)cc2)c1)c1ccccn1,6,0,0,13,·

# Screens (PubChem)
